# Measured values from ChEMBL document CHEMBL5357072, “Structural Modification of Noscapine via Photoredox/Nickel Dual Catalysis for the Discovery of S-Phase Arresting Agents” (ACS Med Chem Lett, 2024).
# System: NB-4
# Assay: Antiproliferative activity against human NB4 cells assessed as cell growth inhibition at 10 uM incubated for 48 hrs by CCK8 assay relative to control
# Assay type: functional
# Conditions: read-out: GI
# Procedure, shortened: (§1)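 Single-concentration screen of six cancer cell lines. Cells were exposed to 10 μM compound and growth was measured by CCK-8 assay. Results are reported as inhibition rate at 10 μM.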
row,Structure (SMILES),inhibition of growth at 10 µM
1,COc1ccc2c(c1OC)C(=O)O[C@@H]2[C@H]1c2c(c(C3CCCCC3)c3c(c2OC)OCO3)CCN1C(=O)OC(C)(C)C,6.53%
2,COCCCc1c2c(c(OC)c3c1OCO3)[C@H]([C@H]1OC(=O)c3c1ccc(OC)c3OC)N(C(=O)OC(C)(C)C)CC2,27.2%
3,COc1ccc2c(c1OC)C(=O)O[C@@H]2[C@H]1c2c(c(CCCC(F)(F)F)c3c(c2OC)OCO3)CCN1C(=O)OC(C)(C)C,31.5%
4,CCCCc1c2c(c(OC)c3c1OCO3)[C@H]([C@H]1OC(=O)c3c1ccc(OC)c3OC)N(C(=O)OC(C)(C)C)CC2,10%
5,COc1ccc2c(c1OC)C(=O)O[C@@H]2[C@H]1c2c(c(C34C[C@H]5C[C@H](C3)C[C@@H](C4)C5)c3c(c2OC)OCO3)CCN1C(=O)OC(C)(C)C,< 5%
6,COc1ccc2c(c1OC)C(=O)O[C@@H]2[C@H]1c2c(c(CC3CCCN3C(=O)OC(C)(C)C)c3c(c2OC)OCO3)CCN1C(=O)OC(C)(C)C (some centres not stated),29.7%
7,CCC(C)Cc1c2c(c(OC)c3c1OCO3)[C@H]([C@H]1OC(=O)c3c1ccc(OC)c3OC)N(C(=O)OC(C)(C)C)CC2 (some centres not stated),9.33%

# System: MOLM-13
# Assay: Antiproliferative activity against human MOLM-13 cells assessed as cell growth inhibition at 10 uM incubated for 48 hrs by CCK8 assay relative to control
# Assay type: functional
# Conditions: read-out: GI
# Procedure, shortened: as §1
row,Structure (SMILES),inhibition of growth at 10 µM
1,COc1ccc2c(c1OC)C(=O)O[C@@H]2[C@H]1c2c(c(C3CCCCC3)c3c(c2OC)OCO3)CCN1C(=O)OC(C)(C)C,46.1%
2,COCCCc1c2c(c(OC)c3c1OCO3)[C@H]([C@H]1OC(=O)c3c1ccc(OC)c3OC)N(C(=O)OC(C)(C)C)CC2,30.4%
3,COc1ccc2c(c1OC)C(=O)O[C@@H]2[C@H]1c2c(c(CCCC(F)(F)F)c3c(c2OC)OCO3)CCN1C(=O)OC(C)(C)C,36%
4,CCCCc1c2c(c(OC)c3c1OCO3)[C@H]([C@H]1OC(=O)c3c1ccc(OC)c3OC)N(C(=O)OC(C)(C)C)CC2,48.6%
5,COc1ccc2c(c1OC)C(=O)O[C@@H]2[C@H]1c2c(c(C34C[C@H]5C[C@H](C3)C[C@@H](C4)C5)c3c(c2OC)OCO3)CCN1C(=O)OC(C)(C)C,17.6%
6,COc1ccc2c(c1OC)C(=O)O[C@@H]2[C@H]1c2c(c(CC3CCCN3C(=O)OC(C)(C)C)c3c(c2OC)OCO3)CCN1C(=O)OC(C)(C)C (some centres not stated),48.1%
7,CCC(C)Cc1c2c(c(OC)c3c1OCO3)[C@H]([C@H]1OC(=O)c3c1ccc(OC)c3OC)N(C(=O)OC(C)(C)C)CC2 (some centres not stated),51.2%

# System: JeKo-1
# Assay: Antiproliferative activity against human JeKo-1 cells assessed as cell growth inhibition at 10 uM incubated for 48 hrs by CCK8 assay relative to control
# Assay type: functional
# Conditions: read-out: GI
# Procedure, shortened: as §1
row,Structure (SMILES),inhibition of growth at 10 µM
1,COc1ccc2c(c1OC)C(=O)O[C@@H]2[C@H]1c2c(c(C3CCCCC3)c3c(c2OC)OCO3)CCN1C(=O)OC(C)(C)C,< 5%
2,COCCCc1c2c(c(OC)c3c1OCO3)[C@H]([C@H]1OC(=O)c3c1ccc(OC)c3OC)N(C(=O)OC(C)(C)C)CC2,23.3%
3,COc1ccc2c(c1OC)C(=O)O[C@@H]2[C@H]1c2c(c(CCCC(F)(F)F)c3c(c2OC)OCO3)CCN1C(=O)OC(C)(C)C,25.6%
4,CCCCc1c2c(c(OC)c3c1OCO3)[C@H]([C@H]1OC(=O)c3c1ccc(OC)c3OC)N(C(=O)OC(C)(C)C)CC2,11.4%
5,COc1ccc2c(c1OC)C(=O)O[C@@H]2[C@H]1c2c(c(C34C[C@H]5C[C@H](C3)C[C@@H](C4)C5)c3c(c2OC)OCO3)CCN1C(=O)OC(C)(C)C,< 5%
6,COc1ccc2c(c1OC)C(=O)O[C@@H]2[C@H]1c2c(c(CC3CCCN3C(=O)OC(C)(C)C)c3c(c2OC)OCO3)CCN1C(=O)OC(C)(C)C (some centres not stated),15.7%
7,CCC(C)Cc1c2c(c(OC)c3c1OCO3)[C@H]([C@H]1OC(=O)c3c1ccc(OC)c3OC)N(C(=O)OC(C)(C)C)CC2 (some centres not stated),24%

# System: A549
# Assay: Antiproliferative activity against human A549 cells assessed as cell growth inhibition at 10 uM incubated for 48 hrs by CCK8 assay relative to control
# Assay type: functional
# Conditions: read-out: GI
# Procedure, shortened: as §1
row,Structure (SMILES),inhibition of growth at 10 µM
1,COc1ccc2c(c1OC)C(=O)O[C@@H]2[C@H]1c2c(c(C3CCCCC3)c3c(c2OC)OCO3)CCN1C(=O)OC(C)(C)C,< 5%
2,COCCCc1c2c(c(OC)c3c1OCO3)[C@H]([C@H]1OC(=O)c3c1ccc(OC)c3OC)N(C(=O)OC(C)(C)C)CC2,< 5%
3,COc1ccc2c(c1OC)C(=O)O[C@@H]2[C@H]1c2c(c(CCCC(F)(F)F)c3c(c2OC)OCO3)CCN1C(=O)OC(C)(C)C,< 5%
4,CCCCc1c2c(c(OC)c3c1OCO3)[C@H]([C@H]1OC(=O)c3c1ccc(OC)c3OC)N(C(=O)OC(C)(C)C)CC2,< 5%
5,COc1ccc2c(c1OC)C(=O)O[C@@H]2[C@H]1c2c(c(C34C[C@H]5C[C@H](C3)C[C@@H](C4)C5)c3c(c2OC)OCO3)CCN1C(=O)OC(C)(C)C,< 5%
6,COc1ccc2c(c1OC)C(=O)O[C@@H]2[C@H]1c2c(c(CC3CCCN3C(=O)OC(C)(C)C)c3c(c2OC)OCO3)CCN1C(=O)OC(C)(C)C (some centres not stated),< 5%
7,CCC(C)Cc1c2c(c(OC)c3c1OCO3)[C@H]([C@H]1OC(=O)c3c1ccc(OC)c3OC)N(C(=O)OC(C)(C)C)CC2 (some centres not stated),< 5%

# System: HeLa
# Assay: Antiproliferative activity against human HeLa cells assessed as cell growth inhibition at 10 uM incubated for 48 hrs by CCK8 assay relative to control
# Assay type: functional
# Conditions: read-out: GI
# Procedure, shortened: as §1
row,Structure (SMILES),inhibition of growth at 10 µM
1,COc1ccc2c(c1OC)C(=O)O[C@@H]2[C@H]1c2c(c(C3CCCCC3)c3c(c2OC)OCO3)CCN1C(=O)OC(C)(C)C,< 5%
2,COCCCc1c2c(c(OC)c3c1OCO3)[C@H]([C@H]1OC(=O)c3c1ccc(OC)c3OC)N(C(=O)OC(C)(C)C)CC2,< 5%
3,COc1ccc2c(c1OC)C(=O)O[C@@H]2[C@H]1c2c(c(CCCC(F)(F)F)c3c(c2OC)OCO3)CCN1C(=O)OC(C)(C)C,< 5%
4,CCCCc1c2c(c(OC)c3c1OCO3)[C@H]([C@H]1OC(=O)c3c1ccc(OC)c3OC)N(C(=O)OC(C)(C)C)CC2,< 5%
5,COc1ccc2c(c1OC)C(=O)O[C@@H]2[C@H]1c2c(c(C34C[C@H]5C[C@H](C3)C[C@@H](C4)C5)c3c(c2OC)OCO3)CCN1C(=O)OC(C)(C)C,< 5%
6,COc1ccc2c(c1OC)C(=O)O[C@@H]2[C@H]1c2c(c(CC3CCCN3C(=O)OC(C)(C)C)c3c(c2OC)OCO3)CCN1C(=O)OC(C)(C)C (some centres not stated),8.57%
7,CCC(C)Cc1c2c(c(OC)c3c1OCO3)[C@H]([C@H]1OC(=O)c3c1ccc(OC)c3OC)N(C(=O)OC(C)(C)C)CC2 (some centres not stated),6.92%

# System: U-251
# Assay: Antiproliferative activity against human U-251 cells assessed as cell growth inhibition at 10 uM incubated for 48 hrs by CCK8 assay relative to control
# Assay type: functional
# Conditions: read-out: GI
# Procedure, shortened: as §1
row,Structure (SMILES),inhibition of growth at 10 µM
1,COc1ccc2c(c1OC)C(=O)O[C@@H]2[C@H]1c2c(c(C3CCCCC3)c3c(c2OC)OCO3)CCN1C(=O)OC(C)(C)C,< 5%
2,COCCCc1c2c(c(OC)c3c1OCO3)[C@H]([C@H]1OC(=O)c3c1ccc(OC)c3OC)N(C(=O)OC(C)(C)C)CC2,< 5%
3,COc1ccc2c(c1OC)C(=O)O[C@@H]2[C@H]1c2c(c(CCCC(F)(F)F)c3c(c2OC)OCO3)CCN1C(=O)OC(C)(C)C,< 5%
4,CCCCc1c2c(c(OC)c3c1OCO3)[C@H]([C@H]1OC(=O)c3c1ccc(OC)c3OC)N(C(=O)OC(C)(C)C)CC2,< 5%
5,COc1ccc2c(c1OC)C(=O)O[C@@H]2[C@H]1c2c(c(C34C[C@H]5C[C@H](C3)C[C@@H](C4)C5)c3c(c2OC)OCO3)CCN1C(=O)OC(C)(C)C,< 5%
6,COc1ccc2c(c1OC)C(=O)O[C@@H]2[C@H]1c2c(c(CC3CCCN3C(=O)OC(C)(C)C)c3c(c2OC)OCO3)CCN1C(=O)OC(C)(C)C (some centres not stated),< 5%
7,CCC(C)Cc1c2c(c(OC)c3c1OCO3)[C@H]([C@H]1OC(=O)c3c1ccc(OC)c3OC)N(C(=O)OC(C)(C)C)CC2 (some centres not stated),< 5%
